Compounds with a hit are over-represented: about 2.2% of the library has one in this group of screens.
Autophagy HCS = autophagy modulators in MEF cells, primary screen, imaging, high-content, MEF GFP-LC3. MEF GFP-LC3 puncta imaging; test concentration mostly 10 µM. calls only at 10 µM (by protocol). actives 0.98% (n = 190,000). AID 463193, 2010;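 active = percentage of spot-positive cells more than 3 SD above its plate mean, without a fluorescence outlier flag or 80% toxicity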;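 note: spot-positive cell cutoff set from DMSO-treated cells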
SDO1 yeast rescue = growth rescue of sdo1-depleted yeast, primary screen, S. cerevisiae, bone marrow failure model; S. cerevisiae sdo1-depleted JHY4D growth rescue, OD600 30 h; stronger effect = higher value; pdr5 snq2 efflux-pump mutant strain; z-score at 10 µM; actives 0.21% (n = 140,000); AID 817, 2007;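 active = z-score above 3 at both the 24 hr and the 30 hr optical density reads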;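 note: z-score against mean and SD of all compound wells on the same plate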
HCT116 PTEN-null = growth suppression of PTEN-null HCT116, primary screen, cell-based, CellTiter-Glo. HCT116 PTEN-null viability, 60 h; stronger effect = lower value. viability, % at 10 µM. actives 1.2% (n = 140,000). AID 827, 2007;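 active = viability at or below a set limit, 4 SD under the median of all tested compounds, cut at about 3.7% in these data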;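 note: PTEN knockout HCT116 line with beta catenin targeted HCT116 as companion control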
Dynein cargo inh = inhibitors of GR-EGFP nuclear translocation, primary screen, dynein cargo transport inhibitor project, imaging, high-content, 3617.4 mouse cells | test concentration mostly 20 µM; stimulated with dexamethasone, 1 µM; stronger effect = lower value | z-score, hits read low | actives 0.47% (n = 220,000) | AID 1381, 2008;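 active = plate z-score of nuclear minus cytoplasmic receptor signal below a set negative limit, without overly bright fluorescence or cell loss, cut at about -3.5 in these data, passing the limit was not always enough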;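 note: z-score of nuclear minus cytoplasmic ring GR-EGFP intensity difference per well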
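Buffer or medium: tet-free, stripped-serum medium; reagent: dexamethasone at 1.0 µM final, 30 min; incubation: 48 h induction, 1 h compound, 30 min dex at 37 °C; measured by: formaldehyde fixation, Hoechst nuclear stain, 10x automated fluorescence imaging; read-out: nuclear-to-cytoplasmic GR-EGFP distribution per well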
bCat KO growth = primary screen for growth suppressors in beta-catenin knockout HCT116 cells (colon tumor, human); actives 1.5% (n = 140,000); HCT116 beta-catenin knockout viability, CellTiter-Glo, 60 h; stronger effect = lower value; viability, % at 10 µM;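 active = viability at or under a set limit, the compound median less 4 SD, cut at about 6% in these data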;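 note: 0% = Hyamine 1622 control at 20 µM and 100% = untreated cell control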
Numbers without * were called inactive; ! = not confirmed by another sample.

Results for O=C(Nc1nccs1)c1cccc(N2C(=O)c3cccc4c([N+](=O)[O-])ccc(c34)C2=O)c1 ?
Autophagy HCS: inactive; SDO1 yeast rescue: -3; HCT116 PTEN-null: 1.5*; Dynein cargo inh: 0.46; bCat KO growth: 1.7*

Results for COc1ccc(C(=O)/C=C/Nc2ccc([N+](=O)[O-])cc2C)c(OC)c1 ?
Autophagy HCS: active; SDO1 yeast rescue: -0.66; HCT116 PTEN-null: 75; Dynein cargo inh: -1.1; bCat KO growth: 89

What do the screens show for `Cc1ccc(C(=O)/C=C/c2ccc(-c3ccccc3[N+](=O)[O-])o2)cc1`?
Autophagy HCS: inactive; SDO1 yeast rescue: -1.1; HCT116 PTEN-null: 79; Dynein cargo inh: -0.72; bCat KO growth: 80

What do the screens show for `CCc1nnc(NC(=O)c2ccc(S(=O)(=O)N3CCOCC3)cc2)s1`?
Autophagy HCS: inactive; SDO1 yeast rescue: 0.25; HCT116 PTEN-null: 98; Dynein cargo inh: 2.4; bCat KO growth: 100

Results for Cc1ccc(C(=O)N/N=C\c2ccc([N+](=O)[O-])o2)cn1 ?
Dynein cargo inh: 0.75

How did CC1=NN(c2ccc(C)cc2)C(=O)/C1=C\C=C\c1ccccc1 do in these assays?
Autophagy HCS: inactive; SDO1 yeast rescue: -0.54; HCT116 PTEN-null: 3.0*; Dynein cargo inh: -1.7; bCat KO growth: 3.1*

Results for CCN(CC)C(=O)Oc1ccc(NC(C)=O)cc1 ?
Autophagy HCS: inactive; SDO1 yeast rescue: 0.78; HCT116 PTEN-null: 96; Dynein cargo inh: -0.56; bCat KO growth: 92

Results for Cc1ccc(N=Cc2cccc(O)c2O)c(C)c1 ?
Autophagy HCS: inactive; SDO1 yeast rescue: 0.12; HCT116 PTEN-null: 2.0*; Dynein cargo inh: -0.38; bCat KO growth: 1.9*

How did CSCCOC(=O)C1=C(C)Nc2ccc(C)cc2S1 do in these assays?
Autophagy HCS: active; SDO1 yeast rescue: 0.38; HCT116 PTEN-null: 99; Dynein cargo inh: -0.83; bCat KO growth: 94

What do the screens show for `CCN1CCN(c2ncc(C(=O)Nc3cc(Cl)ccc3OC)c3ccccc23)CC1`?
Autophagy HCS: active; SDO1 yeast rescue: -0.9; HCT116 PTEN-null: 36; Dynein cargo inh: 2.2; bCat KO growth: 32

What do the screens show for `CC(NC(=O)COC(=O)/C(=C/c1cccs1)c1cccs1)c1ccccc1` (centres undefined)?
Autophagy HCS: inactive; SDO1 yeast rescue: -1.2; HCT116 PTEN-null: 74; Dynein cargo inh: 0.084; bCat KO growth: 87

Results for COC(=O)c1ccccc1NC(=O)c1cc(-c2cccs2)on1 ?
Autophagy HCS: active; SDO1 yeast rescue: 0.94; HCT116 PTEN-null: 10; Dynein cargo inh: -1.1; bCat KO growth: 17

Results for N#CC(C#N)=c1ccc2c(c1)NC1(CCCCC1)N=2 ?
Autophagy HCS: inactive; SDO1 yeast rescue: 2.9; HCT116 PTEN-null: 1.3*; Dynein cargo inh: -1.7; bCat KO growth: 1.4*

How did Cn1cc(/C=C2\SC(=O)N(c3ccc(O)cc3)C2=O)c2ccccc21 do in these assays?
Dynein cargo inh: 0.058

How did O=C(COc1ccc(/C=N/NC(=O)c2ccccc2)cc1)Nc1ccc([N+](=O)[O-])cc1 do in these assays?
Autophagy HCS: inactive; SDO1 yeast rescue: 0.48; HCT116 PTEN-null: 88; Dynein cargo inh: -0.57; bCat KO growth: 91

Results for Cc1cc(C)n(-c2nc(NCc3cccnc3)c3c4c(sc3n2)COC(C)(C)C4)n1 ?
Autophagy HCS: inactive; SDO1 yeast rescue: 0.28; HCT116 PTEN-null: 8; Dynein cargo inh: 0.88; bCat KO growth: 4.5*

Results for COC(=O)C1=C(C)N(Cc2ccco2)C(=O)/C1=C\c1ccc(N(C)C)cc1 ?
Autophagy HCS: inactive; SDO1 yeast rescue: -1.4; HCT116 PTEN-null: 59; Dynein cargo inh: 1.3; bCat KO growth: 52

Results for Nc1c(C(=O)Nc2nc3ccccc3s2)sc2nc(-c3cccs3)ccc12 ?
Autophagy HCS: active; SDO1 yeast rescue: -1.3; HCT116 PTEN-null: 0.1*; Dynein cargo inh: 9.4; bCat KO growth: -0.1*

How did CCOc1ccc(C2CC(c3c(O)c4ccccc4oc3=O)=NN2c2ccccc2)cc1OC (centres undefined) do in these assays?
Autophagy HCS: active; Dynein cargo inh: -3.3

Assay outcomes as filed in PubChem.
